Calls of active or inactive are those of the source.
Legend:
Mus musculus [1] = assay: Neurotoxicity in CF1 albino mouse assessed as death at 300 mg/kg, ip after 0.5 hrs by rotarod test; format: toxicity, organism-based; details: in vivo
In short: (§1)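 Male albino CF-1 mice dosed ip with compound suspended in 0.5% methylcellulose, then placed on a 1-inch knurled plastic rod turning at 6 rpm. A fall three times within 1 min counted as neurotoxicity. Observations were made at 0.5 h and 4 h after dosing. Result given as animals showing toxicity per animals tested, with the kind of toxicity recorded.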

Mus musculus [2] = assay: Neurotoxicity in CF1 albino mouse at 30 mg/kg, ip after 0.5 hrs by rotarod test; format: toxicity, organism-based; details: in vivo
In short: (§2)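 Rotarod neurotoxicity in male albino CF-1 mice dosed ip with compound suspended in 0.5% methylcellulose. Animal placed on a 1 inch diameter knurled plastic rod rotating at 6 rpm. Neurotoxicity scored when the animal falls off three times within 1 min. Readout is number of animals toxic/number tested at the stated time after dosing. TD50 with 95% confidence interval from the quantitative study.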

[3] = Neuroprotective activity in hippocampal slice (unknown origin) assessed as protection against NMDA-induced cell death using propidium iodide staining; format: functional; details: Hippocampus
In short: (§3)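 Organotypic hippocampal slice cultures exposed to NMDA or kainic acid alone or with compound; propidium iodide in all wells; PI fluorescence intensity of slices, proportional to cell death, compared with excitotoxin-only slices; qualitative.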

Mus musculus [4] = assay: Anticonvulsant activity in CF1 albino mouse assessed as protection against 6 Hz-psychomotor-induced seizure at 50 mg/kg, ip after 1 hr; format: functional, organism-based
In short: (§4)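 Male CF-1 mice, ip suspension in 0.5% methylcellulose. Corneal stimulation 0.2 ms monopolar rectangular pulses at 6 Hz, 32 mA for 3 s via constant-current device; mice without minimal clonic phase seizure counted protected. Groups of four; read at 0.25, 0.5, 1, 2, 4 h; result as protected/tested.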

Mus musculus [5] = assay: Anticonvulsant activity in CF1 albino mouse assessed as protection against maximal electroshock-induced seizure at 30 mg/kg, ip after 0.5 hrs; format: functional, organism-based
In short: (§5)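 Male CF-1 mice dosed ip as suspension in 0.5% methylcellulose. Corneal electrodes deliver 60 Hz alternating current, 50 mA for […], after a drop of 0.5% tetracaine HCl in 0.9% NaCl per eye. Protection means abolition of hindlimb tonic extension; scored as protected/tested, or ED50 with 95% confidence interval.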

Rattus norvegicus [6] = assay: Anticonvulsant activity in Sprague-Dawley rat assessed as protection against pilocarpine-induced convulsive status epilepticus at 65 mg/kg, ip; format: functional, organism-based
In short: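 Male Sprague Dawley rats (150–180 g) dosed ip, pilocarpine 50 mg/kg ip given; compound dosed immediately at first behavioral Stage 3 seizure or 30 min later. Number protected from Racine Stage 3 or greater seizures recorded.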

Mus musculus [7] = assay: Anticonvulsant activity in CF1 albino mouse assessed as protection against 6 Hz-psychomotor-induced seizure at 50 mg/kg, ip after 2 hrs; format: functional, organism-based; in short: as §4
Mus musculus [8] = assay: Anticonvulsant activity in CF1 albino mouse assessed as protection against maximal electroshock-induced seizure at 10 mg/kg, ip after 0.5 hrs; format: functional, organism-based; in short: as §5
Mus musculus [9] = assay: Anticonvulsant activity in CF1 albino mouse assessed as protection against 6 Hz-psychomotor-induced seizure at 50 mg/kg, ip after 4 hrs; format: functional, organism-based; in short: as §4
Mus musculus [10] = assay: Neurotoxicity in CF1 albino mouse at 30 mg/kg, ip after 4 hrs by rotarod test; format: toxicity, organism-based; details: in vivo; in short: as §2
Mus musculus [11] = assay: Anticonvulsant activity in ip dosed CF1 albino mouse assessed as protection against subcutaneous pentetrazole-induced seizure after 0.5 hrs; format: functional
In short: (§6)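 Male CF-1 mice, ip in 0.5% methylcellulose; pentetrazole at CD97 (85 mg/kg) injected subcutaneously in a loose fold of neck skin. Observed 30 min; absence of even a threshold seizure (single clonic spasm lasting at least 5 s) counted as protection. Scored protected/tested, or ED50.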

Mus musculus [12] = assay: Neurotoxicity in CF1 albino mouse at 300 mg/kg, ip after 4 hrs by rotarod test; format: toxicity, organism-based; details: in vivo; in short: as §2
Mus musculus [13] = assay: Anticonvulsant activity in CF1 albino mouse assessed as protection against subcutaneous pentetrazole-induced seizure at 30 mg/kg, ip after 4 hrs; format: functional, organism-based; in short: as §6
Mus musculus [14] = assay: Neurotoxicity in ip dosed CF1 albino mouse after 0.25 hrs by rotarod test; format: toxicity, organism-based; details: in vivo
In short: as §2, with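 “dosing.” for “dosing. TD50 with 95% confidence interval from the quantitative study.”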

Mus musculus [15] = assay: Anticonvulsant activity in CF1 albino mouse assessed as protection against maximal electroshock-induced seizure at 3 mg/kg, ip after 0.5 hrs; format: functional, organism-based; in short: as §5
Mus musculus [16] = assay: Anticonvulsant activity in ip dosed CF1 albino mouse assessed as protection against maximal electroshock-induced seizure after 0.5 hrs; format: functional; in short: as §5
Mus musculus [17] = assay: Protective index, ratio of TD50 for ip dosed CF1 albino mouse to ED50 for ip dosed CF1 albino mouse assessed as protection against maximal electroshock-induced seizure after 0.5 hrs; format: functional
In short: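 PI = TD50/ED50. Male CF-1 mice or male Sprague–Dawley rats given compound ip as 0.5% methylcellulose suspension. MES: 60 Hz corneal current, 50 mA mice or 150 mA rats, for […] after tetracaine eye drops; protection is abolition of hindlimb tonic extension.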

Mus musculus [18] = assay: Anticonvulsant activity in CF1 albino mouse assessed as protection against maximal electroshock-induced seizure at 30 mg/kg, ip after 4 hrs; format: functional, organism-based; in short: as §5
Mus musculus [19] = assay: Neurotoxicity in CF1 albino mouse at 50 mg/kg, ip after 0.5 hrs by rotarod test; format: toxicity, organism-based; details: in vivo; in short: as §2
Mus musculus [20] = assay: Neurotoxicity in CF1 albino mouse at 50 mg/kg, ip after 4 hrs by rotarod test; format: toxicity, organism-based; details: in vivo; in short: as §2
Rattus norvegicus [21] = assay: Anticonvulsant activity in Sprague-Dawley rat assessed as protection against maximal electroshock-induced seizure at 30 mg/kg, po; format: functional
Mus musculus [22] = assay: Anticonvulsant activity in CF1 albino mouse assessed as protection against 6 Hz-psychomotor-induced seizure at 25 mg/kg, ip after 0.25 to 4 hrs; format: functional, organism-based; in short: as §4
Mus musculus [23] = assay: Neurotoxicity in CF1 albino mouse at 100 mg/kg, ip after 4 hrs by rotarod test; format: toxicity, organism-based; details: in vivo; in short: as §2
Mus musculus [24] = assay: Anticonvulsant activity in CF1 albino mouse assessed as protection against subcutaneous pentetrazole-induced seizure at 30 mg/kg, ip after 0.5 hrs; format: functional, organism-based; in short: as §6
Mus musculus [25] = assay: Neurotoxicity in CF1 albino mouse at 25 mg/kg, ip after 0.25 to 4 hrs by rotarod test; format: toxicity, organism-based; details: in vivo; in short: as §2
Mus musculus [26] = assay: Neurotoxicity in CF1 albino mouse at 10 mg/kg, ip after 0.5 hrs by rotarod test; format: toxicity, organism-based; details: in vivo
In short: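 Rotarod neurotoxicity in male CF-1 mice dosed ip as 0.5% methylcellulose suspension: mouse placed on 1 inch knurled rod rotating at 6 rpm; toxicity when the animal falls off three times within 1 min, with other signs noted. Scored as toxic/tested at 0.5 h and 4 h.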

[27] = Neuroprotective activity in hippocampal slice (unknown origin) assessed as protection against kainic acid-induced cell death using propidium iodide staining; format: functional; details: Hippocampus; in short: as §3
Mus musculus [28] = assay: Neurotoxicity in CF1 albino mouse at 50 mg/kg, ip after 2 hrs by rotarod test; format: toxicity, organism-based; details: in vivo; in short: as §2
Histamine H3 receptor = Histamine H3 receptor (Homo sapiens, UniProt Q9Y5N1); assay: Displacement of [3H]-Nalpha-methylhistamine from human recombinant histamine H3 receptor expressed in HEK293 cells after 90 mins; format: cell-based
Mus musculus [29] = assay: Neurotoxicity in CF1 albino mouse assessed as death at 100 mg/kg, ip after 0.5 hrs by rotarod test; format: toxicity, organism-based; details: in vivo; in short: as §1
Mus musculus [30] = assay: Analgesic activity in mouse assessed as inhibition of formalin-induced paw licking behavior at 13 mg/kg, ip after 0.25 hrs; format: functional, organism-based
In short: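 Male albino mice, ip in 0.5% methylcellulose; 0.5% formalin injected sub-dermally into right hindpaw plantar surface 0.25 h after dosing. Paw licking observed for the first 2 min of each 5-min epoch up to 40 min after dosing; cumulative licking duration compared with vehicle-pretreated group, acute and inflammatory phases.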

Mus musculus [31] = assay: Neurotoxicity in CF1 albino mouse at 3 mg/kg, ip after 0.5 hrs by rotarod test; format: toxicity, organism-based; details: in vivo; in short: as §2
Mus musculus [32] = assay: Anticonvulsant activity in CF1 albino mouse assessed as protection against maximal electroshock-induced seizure at 100 mg/kg, ip after 0.5 hrs; format: functional, organism-based; in short: as §5
Mus musculus [33] = assay: Anticonvulsant activity in CF1 albino mouse assessed as protection against maximal electroshock-induced seizure at 100 mg/kg, ip after 4 hrs; format: functional, organism-based; in short: as §5
Mus musculus [34] = assay: Neurotoxicity in CF1 albino mouse assessed as unable to grasp rotarod, death and diarrhea at 300 mg/kg, ip after 0.5 hrs by rotarod test; format: toxicity, organism-based; details: in vivo; in short: as §1
Mus musculus [35] = assay: Anticonvulsant activity in CF1 albino mouse assessed as protection against maximal electroshock-induced seizure at 300 mg/kg, ip after 0.5 hrs; format: functional, organism-based; in short: as §5
Mus musculus [36] = assay: Neurotoxicity in CF1 albino mouse assessed as unable to grasp rotarod and death at 100 mg/kg, ip after 0.5 hrs by rotarod test; format: toxicity, organism-based; details: in vivo; in short: as §1
Mus musculus [37] = assay: Anticonvulsant activity in CF1 albino mouse assessed as protection against subcutaneous pentetrazole-induced seizure at 100 mg/kg, ip after 4 hrs; format: functional, organism-based; in short: as §6
Mus musculus [38] = assay: Anticonvulsant activity in CF1 albino mouse assessed as protection against subcutaneous pentetrazole-induced seizure at 100 mg/kg, ip after 0.5 hrs; format: functional, organism-based; in short: as §6

Histamine H3 receptor, sequence (Q9Y5N1 whole entry): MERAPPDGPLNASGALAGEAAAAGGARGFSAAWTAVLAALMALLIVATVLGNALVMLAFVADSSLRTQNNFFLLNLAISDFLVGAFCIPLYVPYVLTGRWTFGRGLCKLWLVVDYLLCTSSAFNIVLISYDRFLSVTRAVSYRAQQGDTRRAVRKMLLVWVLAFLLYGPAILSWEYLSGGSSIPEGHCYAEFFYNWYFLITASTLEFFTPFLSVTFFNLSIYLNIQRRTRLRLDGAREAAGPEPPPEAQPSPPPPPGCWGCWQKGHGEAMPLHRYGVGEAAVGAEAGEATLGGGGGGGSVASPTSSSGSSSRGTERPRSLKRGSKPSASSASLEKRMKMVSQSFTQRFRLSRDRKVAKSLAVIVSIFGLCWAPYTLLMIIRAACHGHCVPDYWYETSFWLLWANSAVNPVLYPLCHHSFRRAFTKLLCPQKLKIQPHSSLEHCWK

CC1CCN(CCCCCCOc2ccc(Cl)cc2)CC1.O=C(O)C(=O)O
Activity (Mus musculus [1]): Toxic | Activity (Mus musculus [2]): Non-toxic | Activity [3]: inactive | Activity (Mus musculus [4]): inactive | Activity (Mus musculus [5]): Active | Activity (Rattus norvegicus [6]): Active | Activity (Mus musculus [7]): inactive | Activity (Mus musculus [8]): Active | Activity (Mus musculus [9]): inactive | Activity (Mus musculus [10]): Non-toxic | ED50 (Mus musculus [11]): > 30 mg/kg | Activity (Mus musculus [12]): Non-toxic | Activity (Mus musculus [13]): inactive | TD50 (median neurotoxic dose) (Mus musculus [14]): 40.77 mg/kg | Activity (Mus musculus [15]): inactive | ED50 (Mus musculus [16]): 13 mg/kg | Ratio TD50/ED50 (Mus musculus [17]): 3.1 | Activity (Mus musculus [18]): Active | Activity (Mus musculus [19]): Non-toxic | Activity (Mus musculus [20]): Non-toxic | Activity (Rattus norvegicus [21]): 25% | Activity (Mus musculus [22]): inactive | Activity (Mus musculus [23]): Non-toxic | Activity (Mus musculus [24]): inactive | Activity (Mus musculus [25]): Toxic | Activity (Mus musculus [26]): Non-toxic | Activity [27]: inactive | Activity (Mus musculus [28]): Non-toxic | Ki (Histamine H3 receptor): 189 nM | Activity (Mus musculus [29]): Toxic | Activity (Mus musculus [30]): inactive | Activity (Mus musculus [31]): Non-toxic

CC1CCN(CCCCCCCOc2cccc(Cl)c2)CC1.O=C(O)C(=O)O
Activity (Mus musculus [2]): Non-toxic | Activity (Mus musculus [5]): inactive | Activity (Mus musculus [10]): Non-toxic | Activity (Mus musculus [12]): Non-toxic | Activity (Mus musculus [13]): inactive | Activity (Mus musculus [18]): inactive | Activity (Mus musculus [23]): Non-toxic | Activity (Mus musculus [24]): inactive | Activity (Mus musculus [32]): inactive | Activity (Mus musculus [33]): Active | Activity (Mus musculus [34]): Toxic | Activity (Mus musculus [35]): Active | Ki (Histamine H3 receptor): 805 nM | Activity (Mus musculus [36]): Toxic | Activity (Mus musculus [37]): inactive | Activity (Mus musculus [38]): inactive
